The source made the active and inactive calls. No cut-off for these calls is given here.
Key:
[1] = tested on: Aspergillus flavus; experiment: Antifungal activity against Aspergillus flavus NRRL 6541 at 200 ug/disk after 48 hrs by standard disk diffusion assay; type: functional; conditions: for zone of inhibition at 200 µg/disc: NRRL 6541, 48 h, read-out: IZ
Method in brief: (§1)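 Compounds applied at 200 µg per disk. Read-out was the zone diameter (mm) around the disk at 48 h. Zones were scored as clear, partial clearing, or reduced sporulation of the fungus.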

[2] = tested on: Candida albicans; experiment: Antifungal activity against Candida albicans ATCC 14053 at 200 ug/disk after 48 hrs by standard disk diffusion assay; type: functional, organism-based
[3] = tested on: Staphylococcus aureus; experiment: […] activity against Staphylococcus aureus ATCC 29213 at 200 ug/disk after 48 hrs by standard disk diffusion assay; type: functional, organism-based
[4] = tested on: Fusarium verticillioides; experiment: Antifungal activity against Fusarium verticillioides NRRL 25457 at 200 ug/disk after 48 hrs by standard disk diffusion assay; type: functional, organism-based; method in brief: as §1
[5] = tested on: Escherichia coli; experiment: […] activity against Escherichia coli ATCC 25922 at 200 ug/disk after 48 hrs by standard disk diffusion assay; type: functional, organism-based

C/C=C/C=C/C(=O)c1cc(C)c(OC)cc1O
Activity [1]: inactive

O[C@@H]1c2cocc2[C@@H](O)[C@H]2O[C@H]21
Activity [2]: inactive
Activity [3]: inactive
Activity [1]: inactive
Activity [4]: inactive
Activity [5]: inactive

C/C=C/C=C/C(=O)c1cc(C=O)c(OC)cc1O
zone of inhibition at 200 µg/disc [1]: 40 mm

C/C=C/CCC(=O)c1cc(CO)c(OC)cc1O
zone of inhibition at 200 µg/disc [1]: 18 mm

CCCC(O)[C@H]1OCC2=C1[C@@H](O)[C@H]1O[C@H]1[C@@H]2O (stereo partly drawn)
Activity [2]: inactive
Activity [3]: inactive
Activity [1]: inactive
Activity [4]: inactive
Activity [5]: inactive
